This is an account of results in ChEMBL document CHEMBL3763157, “Synthesis and biological evaluation of novel orally available 1-phenyl-6-aminouracils containing dimethyldihydrobenzofuranol structure for the treatment of allergic skin diseases” (Bioorg Med Chem Lett, 2016).

SMILES strings stand for the structures. Converted amounts (≈) assume the structure as drawn. The source made the active and inactive calls. No cut-off for these calls is given here. Some results are limits rather than exact numbers.

Series [1] concerns Mus musculus. The series is described as follows: Antiinflammatory activity in ICR mouse assessed as inhibition of picryl chloride-induced contact hypersensitivity reaction administered topically on left ear after 24 hrs. In kind it is functional. In short, it runs like this:
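Mice sensitized with picryl chloride; test agent applied topically at 0.1 mg/ear in acetone. Percent inhibition is the drug-treated group's percent response relative to the control group, n = 5, reported as the mean of 5 animals.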

Series [2] is described as follows: Antioxidant activity assessed as suppression of H2O2/DETAPAC-Fe2+-mediated hydroxyl radical formation by measuring oxidation of dihydrorhodamine after 5 mins by fluorescence assay. Type of series: physicochemical.
Series [3] in a line: Antioxidant activity assessed as suppression of H2O2/cobalt2+-mediated hydroxyl radical formation by luminol-based […] assay. Type of series: physicochemical.
Series [4] deals with Mus musculus. Kind of series: Antiinflammatory activity in mouse assessed as inhibition of picryl chloride-induced contact hypersensitivity reaction at 10 mg/kg, po administered 30 mins prior to picryl chloride challenge. In kind it is functional, organism-based. A digest of the protocol: (§1)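 Mice sensitized with picryl chloride one week before the study. Oral dose given 30 min before picryl chloride challenge. Data are mean ± SEM, n = 5/group, analysed by Dunnett's test.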

Series [5] deals with Liver microsome. The series is described as follows: Metabolic stability in rat liver microsomal fraction assessed per mg of protein. Type of series: ADME. As to conditions: microsomes. In short, it runs like this:
(§2)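 Metabolic stability measured in human or rat liver microsomal fraction. Reported as mL/min/mg protein.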
Background: Liver microsomes are vesicles of endoplasmic reticulum, rich in cytochrome P450 enzymes.

Series [6] in a line: Clearance in mouse at 1 mg/kg, iv. In kind it is ADME, organism-based. The note with it: in vivo. In short, it runs like this: (§3)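 Mouse plasma PK after a single 1 mg/kg iv injection. Clearance (mL/min/kg) and steady-state volume of distribution (L/kg) derived from the plasma concentration profile.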
Series [7] in a line: Apparent permeability in human Caco2 cells. Type of series: ADME, cell-based. The note with it: Caco-2. A digest of the protocol: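 Caco-2 monolayer permeability reported as apparent permeability (Papp), in units of 10^-6 cm/s.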
Background: Caco-2 cells form a polarised layer with tight junctions and transporters.

Series [8] deals with Liver microsome. The series is described as follows: Metabolic stability in human liver microsomal fraction assessed per mg of protein. In kind it is ADME. As to conditions: microsomes. In short, it runs like this: as §2
The target of series [9] is Dual specificity mitogen-activated protein kinase kinase; MEK1/2 (Homo sapiens) (UniProt P36507+Q02750). The series is described as follows: Inhibition of MEK1/2 (unknown origin). In kind it is protein assay.
Sequence of Dual specificity mitogen-activated protein kinase kinase; MEK1/2 (Homo sapiens) (P36507 whole entry, looked up): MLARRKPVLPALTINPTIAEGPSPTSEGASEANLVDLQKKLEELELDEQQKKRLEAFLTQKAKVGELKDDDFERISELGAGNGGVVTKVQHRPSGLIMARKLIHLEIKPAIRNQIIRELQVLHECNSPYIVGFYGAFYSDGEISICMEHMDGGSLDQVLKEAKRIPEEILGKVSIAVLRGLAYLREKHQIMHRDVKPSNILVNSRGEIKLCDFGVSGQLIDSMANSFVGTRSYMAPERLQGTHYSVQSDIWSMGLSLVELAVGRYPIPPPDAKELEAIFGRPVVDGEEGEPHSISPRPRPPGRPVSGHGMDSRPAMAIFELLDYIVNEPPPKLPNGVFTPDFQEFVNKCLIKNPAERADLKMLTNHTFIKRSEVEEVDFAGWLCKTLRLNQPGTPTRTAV
Sequence of Dual specificity mitogen-activated protein kinase kinase; MEK1/2 (Homo sapiens) (Q02750 whole entry, looked up): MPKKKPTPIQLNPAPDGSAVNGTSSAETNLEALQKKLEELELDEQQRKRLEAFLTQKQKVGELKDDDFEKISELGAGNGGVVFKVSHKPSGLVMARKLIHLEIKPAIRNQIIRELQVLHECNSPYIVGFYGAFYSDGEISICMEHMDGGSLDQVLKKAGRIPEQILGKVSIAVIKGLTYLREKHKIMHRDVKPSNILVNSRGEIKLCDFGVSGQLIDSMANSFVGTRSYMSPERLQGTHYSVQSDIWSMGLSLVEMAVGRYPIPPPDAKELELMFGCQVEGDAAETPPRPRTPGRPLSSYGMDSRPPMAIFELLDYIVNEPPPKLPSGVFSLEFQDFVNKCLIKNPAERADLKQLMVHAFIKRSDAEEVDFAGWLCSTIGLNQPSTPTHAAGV
Series [10] deals with Mus musculus. The series is described as follows: Antiinflammatory activity in po dosed mouse assessed as inhibition of picryl chloride-induced contact hypersensitivity reaction administered 30 mins prior to picryl chloride challenge. In kind it is functional, organism-based. A digest of the protocol:
as §1

Series [11] can be described thus: AUC in mouse at 1 mg/kg, iv. As to conditions: in vivo. In kind it is ADME, organism-based. In short, it runs like this: (§4)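 Mouse pharmacokinetic study with single dosing, intravenous at 1 mg/kg or oral at 10 mg/kg. Plasma drug concentrations were measured, and AUC was taken from the plasma concentration curve. The same study also gave CL and Vdss (iv), Cmax (po) and oral bioavailability.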

Series [12] in a line: Solubility of the compound in phosphate buffer solution at pH 7.4. Type of series: physicochemical. In short, it runs like this: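 Solubility taken as the amount dissolved in phosphate buffer solution at pH 7.4, in […].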
Series [13] is described as follows: AUC in mouse at 10 mg/kg, po. As to conditions: in vivo. In kind it is ADME, organism-based. In short, it runs like this: as §4
A short description of series [14]: Oral bioavailability in mouse at 10 mg/kg. Type of series: ADME, organism-based. The note with it: in vivo. A digest of the protocol: (§5)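 Mouse plasma PK after 10 mg/kg oral dosing. Cmax in ng/mL. Bioavailability derived from oral AUC compared with AUC after a 1 mg/kg iv dose.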
The nature of series [15]: Cmax in mouse at 10 mg/kg, po. Type of series: ADME, organism-based. Details: dose 10 mg/kg, route oral. As to conditions: in vivo. In short, it runs like this:
as §5

Series [16] concerns Mus musculus. Kind of series: Antipruritic activity in mouse assessed as inhibition of substance P-induced pruritus at 10 mg/kg administered 30 mins prior to substance P challenge measured over 60 mins. In kind it is functional, organism-based. In short, it runs like this:
(§6)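 Oral dose given 30 min before substance P challenge. Scratches counted over 60 min. Data are mean ± SEM, n = 7–8/group, analysed by Dunnett's test.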

Series [17] is described as follows: Volume of distribution at steady state in mouse at 1 mg/kg, iv. As to conditions: in vivo, read-out: Vdss. In kind it is ADME, organism-based. A digest of the protocol: as §3
Series [18] relates to Mus musculus. The series is described as follows: Antipruritic activity in mouse assessed as inhibition of substance P-induced pruritus at 30 mg/kg administered 30 mins prior to substance P challenge measured over 60 mins. In kind it is functional, organism-based. A digest of the protocol: as §6

In the case of `Cc1c(O)c(C)c(C(=O)Nc2c(N)n(-c3cccc(F)c3)c(=O)n(C)c2=O)c2c1CC(C)(C)O2`, in the series with Mus musculus [1], the “inhibition (INH)” value was 10%.

Turning to `Cc1ccc(-n2c(N)c(NC(=O)c3c(C)c(O)c(C)c4c3OC(C)(C)C4)c(=O)n(C)c2=O)cc1`, the “inhibition (INH)” value with Mus musculus [1] is given as 30%.

As for `CCc1cccc(-n2c(N)c(NC(=O)c3c(C)c(O)c(C)c4c3OC(C)(C)C4)c(=O)n(C)c2=O)c1`, the “inhibition (INH)” value in the series with Mus musculus [1] is 14%.

Take `C=CC[C@@H]1/C=C(\C)C[C@H](C)C[C@H](OC)[C@H]2O[C@@](O)(C(=O)C(=O)N3CCCC[C@H]3C(=O)O[C@H](/C(C)=C/[C@@H]3CC[C@@H](O)[C@H](OC)C3)[C@H](C)[C@@H](O)CC1=O)[C@H](C)C[C@@H]2OC` [TACROLIMUS ANHYDROUS]: the “inhibition (INH)” value with Mus musculus [1] stood at 53%.

Consider `Cc1c(C)c2c(c(C)c1O)CCC(C)(C(=O)O)O2` (stereo unspecified) [TROLOX], for which the half-maximal inhibitory concentration (IC50) in [2] turned out to be 24 µM; in [3] it was 9.7 µM.

In the case of `Cc1c(O)c(C)c(C(=O)Nc2c(N)n(-c3cccc(C(=O)O)c3)c(=O)n(C)c2=O)c2c1CC(C)(C)O2`, in the series on Mus musculus [1], the “inhibition (INH)” value turned out to be 9%.

Turning to `C[C@]12C=CC(=O)C=C1CC[C@@H]1[C@@H]2[C@@H](O)C[C@@]2(C)[C@H]1CC[C@]2(O)C(=O)CO`, the inhibition entry with Mus musculus [4] was “Active”.

Regarding `CCOc1cccc(-n2c(N)c(NC(=O)c3c(C)c(O)c(C)c4c3OC(C)(C)C4)c(=O)n(C)c2=O)c1`, the “inhibition (INH)” value with Mus musculus [1] came to 16%.

`Cc1cccc(-n2c(N)c(NC(=O)c3c(C)c(O)c(C)c4c3OC(C)(C)C4)c(=O)n(C)c2=O)c1`: the Stability was < 10 µL/min/mg in the series with Liver microsome [5] and 19 µL/min/mg with Liver microsome [8]. In addition, the “inhibition (INH)” value with Mus musculus [1] was found to be 52%. The same compound returned a clearance in series [6] of 18 mL/min/kg. The Papp in [7] came out at 14 ×10⁻⁶ cm/s. For the same compound, the inhibition result (in series [9]; in the series with Mus musculus [16]) was “Active” each time. The inhibition result in the series on Mus musculus [10] was “Dose-dependent effect”. In addition, the results for the AUC in series [11] and in [13] were 927 ng·h/mL and 1100 ng·h/mL, respectively. The solubility in [12] was 21 µg/mL (≈ 45.2 µM). Besides, the IC50 in series [3] amounted to 8.6 µM. The compound further had a bioavailability in [14] of 12%. In [15], this compound gave a peak concentration (Cmax) of 511 ng/mL. Further, in series [17], the Vd came out at 1 L/kg.

As to `O=c1[nH]c2ccccc2n1CCCN1CCN(C(c2ccccc2)c2ccccc2)CC1`, the inhibition entry in the series on Mus musculus [18] was “Active”.

Consider `Cc1c(C)c2c(c(C)c1O)CC[C@@](C)(C(=O)Nc1c(N)n(-c3ccccc3)c(=O)n(C)c1=O)O2`, for which the 50% inhibitory concentration (IC50) in series [2] amounted to 44 µM; in series [3] it was 12.1 µM.

With `Cc1ccc(-n2c(N)c(NC(=O)c3c(C)c(O)c(C)c4c3OC(C)(C)C4)c(=O)n(C)c2=O)cc1C`, the “inhibition (INH)” value in the series on Mus musculus [1] is 45%.

In the case of `O=C1O[C@H]([C@@H](O)CO)C(O)=C1O` [ASCORBIC ACID], the IC50 turned out to be 54 µM in [2] and 82 µM in [3].

Regarding `Cc1cc(C)cc(-n2c(N)c(NC(=O)c3c(C)c(O)c(C)c4c3OC(C)(C)C4)c(=O)n(C)c2=O)c1`, the “inhibition (INH)” value with Mus musculus [1] was found to be 15%.

As usually defined, the IC50 is the concentration at which inhibition is half-maximal. What is called clearance is the rate of elimination divided by the concentration. A higher clearance goes with a high capacity for elimination. A word on the Papp: it is the rate of passage across a membrane or cell layer, normalised by area and donor concentration. The AUC is the area under the concentration-time curve, a measure of exposure. Higher therefore signals high exposure. Broadly, the solubility is the dissolved amount per volume that the medium holds. One may read the bioavailability as the share of a dose that reaches the circulation, judged against a reference dose that is usually intravenous. High values mean good availability, low ones poor availability. In general, Cmax refers to the maximum level reached in the sampled fluid or tissue.
